# INS promoter act – TRM-6 insulin promoter activation | TRM-6 cells (human fetal islet line), insulin promoter eGFP reporter, imaging; plate-scaled: unstimulated 0, stimulated control 100 | 0.81% of 130,000 active | activation, % at 2 µM;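 active = activation at 2 µM above a set limit, confirmed on inspection of the cell images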;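 also: share of cells whose green reporter signal exceeds an intensity cutoff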
#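 test system = TRM-6 insulin promoter–eGFP reporter cells | benchmarks = stimulated versus unstimulated wells as plate controls | read-out basis = percent cells above green-intensity threshold, converted to percent activation versus plate controls | detection = fixed-cell fluorescence microscopy, eGFP plus Hoechst | incubation = tamoxifen pre-incubation 15 h overnight, then compound exposure 48 h at 37 °C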
# The depositor's hits bear a star. The entries come from a sample that favours hits as a whole.
SMILES,INS promoter act
CN(CCO)c1c2c(nc3cc(-c4cccc(F)c4)nn13)CCCC2,95*
COc1ccc(C(=O)Oc2cc(OC)cc(OC)c2C(C)=O)cc1,0
CC1(C)Cc2ccccc2/C(=C/C(=O)N2CCCCCC2)N1,557*
CCn1c(CSc2nc3ccccc3s2)nnc1SCC(N)=O,6
CCOC(=O)/C=C(\C)Nc1cc(C)nn1-c1ccccc1,-9
Cc1ccccc1NC(=S)N(C)C1(c2ccccc2Cl)CCCCC1=O (stereo unspecified),6
Cc1cc(C)cc(OCC(=O)Nc2nonc2NC(=O)COc2cc(C)cc(C)c2)c1,-6
Cc1ccc(-c2nnn(CC(=O)N(CC3CCCO3)C(C(=O)NC3CCCC3)c3ccc(F)cc3)n2)o1 (stereo unspecified),500*
Cc1sccc1C1C(C#N)=C(N)SC(N)=C1C#N,276
N/C(=N/O)C(c1ccccc1)c1ccccc1,-8
CCc1ccc(-c2nnn(CCC(=O)OC)n2)cc1,-6
O=C(CSc1nc2ccccc2o1)Nc1ccc(N2CCOCC2)cc1,0
O=C(Nc1cccnc1)c1cn(-c2ccccc2)nc1-c1cccs1,-8
Cc1sc2ncnc(SCC(=O)c3cccs3)c2c1C,0
O=C(NCC1CCCO1)C(=O)NCC(c1ccco1)N1CCN(c2ccc(F)cc2)CC1 (stereo unspecified),-7
COc1ccc(CCNC(=O)CSc2ncn[nH]2)cc1,-86
CCC(CC)C(=O)N1CCN(Cc2nc3ccccc3c(=O)[nH]2)CC1,-10
O=C(c1ccc(Br)s1)N1CCCC1,-70
CCOC(=O)c1ccccc1NC(=O)c1ccc(N(C)S(C)(=O)=O)cc1,388
Cc1ccc(C(=O)NNC(=O)C2CCN(c3nc(C)cc(C)n3)CC2)cc1,-10
CS(=O)(=O)N(CC(=O)NC1CCCC1)Cc1ccc(Cl)cc1,-3
O=C(/C=C/c1ccc(OCCCF)cc1)NCc1ccc(Cl)cc1,223*
CC(C)(C)OC(=O)N1CCCC1C(=O)NCCc1ccccc1 (stereo unspecified),9
CS(=O)(=O)N(CC(N)=O)c1ccc(F)c(Cl)c1,277
CCCn1c(SCC(=O)Nc2ccc(C(=O)Nc3ccccc3OC)cc2)n[nH]c1=O,7
SMILES,INS promoter act
COc1ccc(Cc2n[nH]c(=S)o2)cc1,479*
O=C(Nc1ccccc1)Nc1cccc(Cl)c1Cl,-8
CC(C)(C)c1cn(-c2ccc(F)cc2)c(=S)[nH]1,-3
O=P(OC1CCCCC1)(OC1CCCCC1)C(O)c1ccccc1 (stereo unspecified),104*
COc1cc(-c2cccs2)cc(=O)c2c(C)oc(C)c12,118
COc1ccc(C(=O)CSC#N)cc1OC,6
Cc1cccc(CSCc2nnc(N)s2)c1,9
CCOC(=O)c1[nH]c2ccc(Br)cc2c1NC(=O)CCN1CCCC(C)C1 (stereo unspecified),0
CC(=O)Nc1c(C(=O)c2ccccc2)oc2ccccc12,-71
CCOc1ccc(/C=C(/NC(=O)c2ccccc2Cl)C(=O)O)cc1,0
CCN(CC)CCCN1C(=O)C(O)=C(C(C)=O)C1c1cccc(OC)c1 (stereo unspecified),-7
CN(C)C(=O)c1ccc(COc2ccccc2Br)o1,421*
COc1ccccc1C(=O)NC(CCSC)C(=O)OCC(=O)NC(=O)NCc1ccco1 (stereo unspecified),10
Nc1ccc2c(c1)C(=O)C(=O)c1ccccc1-2,239*
COc1ccc(CCNC(=O)CSc2ncnc3c2oc2ccccc23)cc1OC,9
Cc1ccc(-c2nnc3c(C(F)(F)F)nc4ccccc4n23)cc1,4
Cc1cccc(-c2noc(CCC(=O)NCC3CCCO3)n2)c1 (stereo unspecified),-7
CC[n+]1c(/C=C/Nc2ccccc2)oc2ccc(OC)cc21,456*
Cc1nonc1NC(=O)CSc1nc2c(C)cccc2cc1C#N,809*
Cc1cccc(C)c1N1CC(=O)N(c2c(C)cccc2C)CC1=O,8
O=C(O)C1CCN(c2ccc(S(=O)(=O)N3CCOCC3)cc2[N+](=O)[O-])CC1,-9
Cc1ccccc1NC(=O)c1ccccc1O,-9
Clc1ccccc1-c1nnc(-c2cccs2)o1,0
Cc1ccc(-c2noc(CN(C(=O)c3cccs3)C(C)C)n2)cc1,9
CCOC(=O)c1oc2cccc(OC(C)=O)c2c1C,286
SMILES,INS promoter act
Cc1ccc(CSC2=NCCN2S(=O)(=O)c2ccccc2)cc1,464*
Cc1cccc(-c2n[nH]c(=S)n2/N=C/c2ccc(C)s2)c1,6
CCOc1ccc(CCNC(=O)COC(=O)c2ccco2)cc1OCC,0
CC1CCN(c2ccccc2NC(=S)NC(=O)c2ccco2)CC1,230*
CC(C)CNC(=O)CN(C)S(=O)(=O)c1ccc(F)cc1,-8
Cc1c(NC(=O)COC(=O)COc2ccc(Nc3ccccc3)cc2)c(=O)n(-c2ccccc2)n1C,133
O=c1cc(CS(=O)(=O)c2ccccc2)nc(-c2ccncc2)[nH]1,331*
CCOc1ccc(C(=O)Nc2cc(NC(=O)c3ccc(OCC)c(Cl)c3)cc(C(=O)O)c2)cc1Cl,-6
O=C1NC(=O)C(CC(=O)N(Cc2ccco2)C2(C(=O)NC3CCCC3)CCCCC2)N1 (stereo unspecified),0
Oc1ccc(CN2CCCCC2)c2cccnc12,389
Cc1ccc(Nc2nc(N)c([N+](=O)[O-])c(N3CCC(C)CC3)n2)cc1C,529*
Cc1ccccc1OCCCC(=O)Nc1ccc(Br)cc1,0
Cn1c(=O)c(NC2CCCCC2)c2c3c(cccc31)C(=O)c1ccccc1-2,567*
Cn1c(/C=C/N2CCOCC2)c(C(=O)c2ccc(Br)cc2)c(=O)n(C)c1=O,-36
CCOC(=O)c1c(C)n(C)c2ccc(OC)c(NC(=O)CCN3CCSCC3)c12,7
CC(=O)OCC1O[C@@H](O[C@@H]2C[C@H]3C(C)(C)[C@H](OC(C)=O)CC[C@]3(C)[C@H]3CC[C@]45C[C@]4(CC[C@H]5[C@@H](C)C[C@@H](O)[C@H](O)C(C)(C)O)[C@@]32C)[C@H](O)[C@@H](O)[C@@H]1O (stereo partly specified),0
CCOC(=O)C1CCCN(Cc2nc(N)nc(Nc3ccccc3)n2)C1 (stereo unspecified),9
COC(=O)Cn1c(C)nc2c(sc3nc(C)cc(C)c32)c1=O,5
Cc1ccccc1-c1nc(CS(=O)(=O)CC(=O)NCCCN2C(C)CCCC2C)c(C)o1 (stereo unspecified),112
Cc1ccc(OCC(=O)Nc2ccc([N+](=O)[O-])cc2)cc1,-8
COc1ccccc1NS(=O)(=O)c1cc(C)ccc1C,10
O=C(c1ccccn1)N(CC1CCCO1)C1(C(=O)NC2CCCCC2)CCCCC1 (stereo unspecified),7
Cc1cc(C)c(NC2=CC(=O)CC(C)(C)C2)c(C#N)c1,-7
CCn1c2ccccc2c2cc(NC(=O)COc3ccccc3)ccc21,7

# Screening data: PubChem BioAssay, Columbia University Molecular Screening Center
